CYP2C19 act: increases human CYP2C19 enzyme activity; P33261; recombinant CYP2C19, luciferin-H EGE luminescence; hits give high values; 0 = fully inhibited enzyme, 1 = untreated enzyme; activation factor at 5 µM; 96,000 tested, under 10 active;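 active means activation factor of at least 2 at 5 µM in the primary screen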
CYP2C9 act: activators of human CYP2C9; P11712; recombinant CYP2C9, luciferin-H conversion, luminescence; hits give high values; factor 1 = untreated enzyme, 0 = blocked; activation factor at 5 µM; 1.4% of 96,000 active;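 active means activation factor of 2 or more for CYP2C9 at a 5 µM dose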
Target sequence (P11712 whole entry, looked up): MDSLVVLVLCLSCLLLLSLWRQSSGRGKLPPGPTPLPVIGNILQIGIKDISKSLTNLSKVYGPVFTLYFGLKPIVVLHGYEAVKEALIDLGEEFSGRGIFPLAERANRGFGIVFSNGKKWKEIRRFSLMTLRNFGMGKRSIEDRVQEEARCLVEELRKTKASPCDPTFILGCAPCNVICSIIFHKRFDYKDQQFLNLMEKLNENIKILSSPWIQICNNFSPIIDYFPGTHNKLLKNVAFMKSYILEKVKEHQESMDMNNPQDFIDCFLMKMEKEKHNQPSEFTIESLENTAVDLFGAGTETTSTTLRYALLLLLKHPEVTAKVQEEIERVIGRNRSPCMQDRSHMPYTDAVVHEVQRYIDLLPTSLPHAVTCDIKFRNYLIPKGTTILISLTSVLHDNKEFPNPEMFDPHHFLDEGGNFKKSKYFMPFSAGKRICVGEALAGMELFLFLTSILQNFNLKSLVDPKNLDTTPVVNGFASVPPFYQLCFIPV
tolC growth inh: growth inhibitors of E. coli BW25113 tolC mutant; 2.2% of 65,000 active; OD615; growth inhibition, % at 10 µM (by protocol);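 active means growth inhibition at or above a cutoff equal to the mean over every tested compound plus 3 SD, cut at about 60% in these data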;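 further: growth measured after 20 h incubation at 37 °C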
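Signal: optical density read at 615 nm; Assay system: E. coli ΔtolC::kan strain BW25113; Times: 20 h incubation with compound, 37 °C; Dosing: 10 µM final, single dose.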
CYP2C19 inhib: human CYP2C19 inhibition. P33261. CYP2C19 Supersomes, luciferin-H EGE luminescence, 30 min. inhibition, % at 5 µM. 21% of 96,000 active. AID 778;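 active means CYP2C19 inhibition above a set limit at 5 µM in the primary screen, cut at about 50% in these data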
E coli WT exp: blocks growth of wild type E. coli BW25113; growth inhibition, % at 100 µM; OD600 absorbance; AID 710; 0.15% of 98,000 active;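 active means growth inhibition above about 50% at one test dose, limit read from the data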;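 further: growth measured after 20 h incubation at 37 °C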
CYP2C9 inhib: human CYP2C9 inhibition; CYP2C9 Supersomes, luciferin-H conversion, luminescence; inhibition, % at 5 µM; 20% of 96,000 active;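 active means blocking of liver enzyme CYP2C9 beyond about 50% at 5 µM, limit read from the data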
Numbers stand for hits. This is a sample that favours compounds with a hit; in the whole collection about 29% have one here.

For CC1(C)CC(=O)C(C=NCCCn2ccnc2)=C(O)C1 the results were CYP2C19 act inactive, CYP2C9 act inactive, tolC growth inh inactive, CYP2C19 inhib inactive, E coli WT exp inactive and CYP2C9 inhib inactive.
For CN1C(=O)C2ON(c3ccccc3)C(c3cccs3)C2C1=O (stereo not given) the results were CYP2C19 act inactive, CYP2C9 act inactive, tolC growth inh inactive, CYP2C19 inhib 59, E coli WT exp inactive and CYP2C9 inhib inactive.
`O=C(O)/C=C\C(=O)Nc1ccccc1C#Cc1ccccc1` gave CYP2C19 act inactive, CYP2C9 act inactive, CYP2C19 inhib inactive, E coli WT exp inactive and CYP2C9 inhib 62.
Screening O=S(=O)(c1cnc[nH]1)N1CCN(c2ccccc2)CC1 returned CYP2C19 act inactive, CYP2C9 act inactive, CYP2C19 inhib 64, E coli WT exp inactive and CYP2C9 inhib inactive.
`O=C1OCCC1Sc1nc2cc(Cl)ccc2n1Cc1ccccc1` (stereo not given) gave CYP2C19 act inactive, CYP2C9 act inactive, CYP2C19 inhib 59, E coli WT exp inactive and CYP2C9 inhib inactive.
Screening Cc1ccc(C2=CSC3=NCCN23)c(C)c1 returned CYP2C19 act inactive, CYP2C9 act inactive, tolC growth inh inactive, CYP2C19 inhib 56.3, E coli WT exp inactive and CYP2C9 inhib inactive.
Screening CC(C)NC(=O)C1CCN(C(=O)c2cc3sccc3n2Cc2ccc(F)cc2)CC1 returned CYP2C19 act inactive, CYP2C9 act inactive, tolC growth inh inactive, CYP2C19 inhib 56, E coli WT exp inactive and CYP2C9 inhib 72.
COc1ccc(CCNC(=O)COC(=O)c2ccc(Br)o2)cc1 was read as CYP2C19 act inactive, CYP2C9 act inactive, CYP2C19 inhib inactive, E coli WT exp inactive and CYP2C9 inhib 78.
Cc1cc(C(=O)CSc2nnc(-c3ccco3)o2)c(C)n1CC1COc2ccccc2O1 (stereo not given) was read as CYP2C19 act inactive, CYP2C9 act inactive, tolC growth inh inactive, CYP2C19 inhib 100, E coli WT exp inactive and CYP2C9 inhib 78.
CCOC(=O)C1CCCN(CC(O)COc2ccc(OC)cc2C(C)(C)C)C1 (stereo not given) was read as CYP2C19 act inactive, CYP2C9 act inactive, tolC growth inh inactive, CYP2C19 inhib inactive, E coli WT exp inactive and CYP2C9 inhib 56.
O=S(=O)(c1ccccc1)N1CCCC1c1nc2ccccc2s1 (stereo not given) was read as CYP2C19 act inactive, CYP2C9 act inactive, CYP2C19 inhib inactive, E coli WT exp inactive and CYP2C9 inhib inactive.
C(=N\n1cnnc1)/c1ccc(OC2CSC2)cc1 was read as CYP2C19 act inactive, CYP2C9 act inactive, tolC growth inh inactive, CYP2C19 inhib 93, E coli WT exp inactive and CYP2C9 inhib 85.
CC1NC2(C(=O)N(Cc3ccccc3)c3ccccc32)C2C(=O)N(c3ccccc3)C(=O)C12 (stereo not given) was read as CYP2C19 act inactive, CYP2C9 act inactive, tolC growth inh inactive, CYP2C19 inhib inactive, E coli WT exp inactive and CYP2C9 inhib inactive.
`COc1ccc(C(=O)Nc2cc(C)c3c(=O)oc4ccccc4c3n2)cc1` gave CYP2C19 act inactive, CYP2C9 act inactive, CYP2C19 inhib inactive, E coli WT exp inactive and CYP2C9 inhib inactive.
Screening COc1cccc(C2CC(c3ccccc3)Nc3ncnn32)c1 (stereo not given) returned CYP2C19 act inactive, CYP2C9 act inactive, tolC growth inh inactive, CYP2C19 inhib 95, E coli WT exp inactive and CYP2C9 inhib inactive.
`Clc1ccc(Nc2ccc(-n3ccnc3)nn2)cc1Cl` gave CYP2C19 act inactive, CYP2C9 act inactive, CYP2C19 inhib 100, E coli WT exp inactive and CYP2C9 inhib 99.
`CCN(CC)S(=O)(=O)c1ccc(Cl)c(C(=O)N2CCc3ccccc32)c1` gave CYP2C19 act inactive, CYP2C9 act inactive, CYP2C19 inhib inactive, E coli WT exp inactive and CYP2C9 inhib inactive.
`Cc1ccc(S(=O)(=O)n2ccnc2)cc1C` gave CYP2C19 act inactive, CYP2C9 act inactive, tolC growth inh inactive, CYP2C19 inhib inactive, E coli WT exp inactive and CYP2C9 inhib inactive.
Screening C=CCN1CCN(C(c2ccccc2)c2nnnn2CCC(C)C)CC1 (stereo not given) returned CYP2C19 act inactive, CYP2C9 act inactive, tolC growth inh inactive, CYP2C19 inhib inactive, E coli WT exp inactive and CYP2C9 inhib inactive.
`COc1cc(OC)c(C2=NOC(C(=O)NCCc3ccccc3)C2)cc1Cl` (stereo not given) gave CYP2C19 act inactive, CYP2C9 act inactive, CYP2C19 inhib 62, E coli WT exp inactive and CYP2C9 inhib inactive.
Screening CC(=O)Nc1nc2ccc(-c3nc4ccccc4o3)cc2s1 returned tolC growth inh inactive and E coli WT exp inactive.
For Cc1cc(C)c(S(=O)(=O)NCCC2CCCN2C)c(C)c1 (stereo not given) the results were CYP2C19 act inactive, CYP2C9 act inactive, tolC growth inh inactive, CYP2C19 inhib inactive, E coli WT exp inactive and CYP2C9 inhib inactive.
Screening Nc1c(N(C(=O)Nc2ccc(Cl)c(Cl)c2)C2CCCC2)c(=O)[nH]c(=O)n1Cc1ccccc1 returned CYP2C19 act inactive, CYP2C9 act inactive, CYP2C19 inhib inactive, E coli WT exp inactive and CYP2C9 inhib inactive.
CCCn1cc(SCC(=O)NCc2ccco2)c2ccccc21 was read as CYP2C19 act inactive, CYP2C9 act inactive, tolC growth inh inactive, CYP2C19 inhib 52, E coli WT exp inactive and CYP2C9 inhib inactive.
Screening Cc1nn(-c2ccc(Cl)cc2)c(N)c1C(O)(CSc1nccn1C)C(F)(F)F (stereo not given) returned CYP2C19 act inactive, CYP2C9 act inactive, tolC growth inh inactive, CYP2C19 inhib 74.8, E coli WT exp inactive and CYP2C9 inhib 87.4.
O=C(COC(=O)C1CC2C=CC1C2)Nc1ccc2c(c1)OC(F)(F)O2 (stereo not given) was read as tolC growth inh inactive and E coli WT exp inactive.
`CCCc1nn(C(=O)c2ccccc2)c2c1C(=O)CC(C)(C)C2` gave CYP2C19 act inactive, CYP2C9 act inactive, CYP2C19 inhib inactive, E coli WT exp inactive and CYP2C9 inhib inactive.
For COc1ccc(-n2c(SCC(=O)NC3CCCCC3)nc3ccsc3c2=O)cc1 the results were CYP2C19 act inactive, CYP2C9 act inactive, CYP2C19 inhib inactive, E coli WT exp inactive and CYP2C9 inhib inactive.
Cc1cc(-c2ccccc2)nc(N2CCC(C(=O)NC(C)C)CC2)n1 was read as CYP2C19 act inactive, CYP2C9 act inactive, tolC growth inh inactive, CYP2C19 inhib inactive, E coli WT exp inactive and CYP2C9 inhib inactive.
`COc1ccc(-n2nc(C(=O)Nc3ccc4c(c3)OCO4)c3ccccc3c2=O)cc1` gave CYP2C19 act inactive, CYP2C9 act inactive, tolC growth inh inactive, CYP2C19 inhib inactive, E coli WT exp inactive and CYP2C9 inhib 79.
`Cn1c(NCCCN2CCOCC2)nc2c1c(=O)n(Cc1ccc(Cl)c(Cl)c1)c(=O)n2C` gave CYP2C19 act inactive, CYP2C9 act inactive, tolC growth inh inactive, CYP2C19 inhib inactive, E coli WT exp inactive and CYP2C9 inhib inactive.
`C=CCN1CCN(C(c2cc(OC)ccc2OC)c2nnnn2CC2CCCO2)CC1` (stereo not given) gave CYP2C19 act inactive, CYP2C9 act inactive, tolC growth inh inactive, CYP2C19 inhib inactive, E coli WT exp inactive and CYP2C9 inhib inactive.

Screening results (PubChem)
